Here are results for ten compounds from ChEMBL document CHEMBL3244407, “Synthesis of spiro[tetralin-2,2'-pyrrolidine] and spiro[indan-2,2'-pyrrolidine] derivatives as potential analgesics” (J Med Chem, 1978).

The source made the active and inactive calls. No cut-off for these calls is given here. Bounds are passed on as bounds.

Data set [1] concerns Mus musculus. The experiment in a line: Analgesic activity in mouse assessed as inhibition of acetic acid-induced writhing response at 30 mg/kg, po administered 30 mins prior to acetic acid-challenge relative to control. Format: functional. In outline:
(§1)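 Mice in groups, dosed orally with vehicle or compound; 30 min later given dilute acetic acid ip (0.4 mL, 0.25%). Total squirming movements counted.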
(Writhing tests count abdominal constrictions after an irritant is injected.)

Data set [2] relates to Mus musculus. The experiment in a line: Antidepressant activity in mouse assessed as reversal of reserpine-induced hypothermia measured as cumulative temperature rise at 30 mg/kg administered 17 hrs post reserpine-challenge. Format: functional. The method in brief:
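Groups of six mice pretreated with reserpine 2 mg/kg sc; compound given 17 h later. Gastric temperature read just before dosing (t0) and at 2, 4 and 6 h. Cumulative rise T = (t2 + t4 + t6) − 3t0, averaged per group, in °C.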

For data set [3], the species on record is Mus musculus. The experiment in a line: Effect on CNS activity in mouse by maximal electroshock test. Format: functional, organism-based. As to conditions: Central nervous system. (The maximal electroshock test induces tonic seizures with an electrical stimulus.)
The species entered for data set [4] is Mus musculus. The experiment in a line: Effect on CNS activity in mouse by maximal metrazole shock test. Format: functional, organism-based. Particulars: Central nervous system.
The species entered for data set [5] is Mus musculus. The experiment in a line: Effect on locomotor activity in mouse. It is filed as functional, organism-based.
Data set [6] is filed under the species Mus musculus. The experiment in a line: Neurotoxicity in mouse by stationary rod test. Format: toxicity, organism-based. Particulars: in vivo.
For data set [7], the species on record is Mus musculus. The experiment in a line: animal or person. Format: functional. Particulars: route oral.
The species entered for data set [8] is Mus musculus. The experiment in a line: Analgesic activity in mouse by hot-plate test. It is filed as functional. On the technique in general: In hot-plate and tail-flick tests a longer latency is read as antinociception.
Data set [9] deals with Mus musculus. The experiment in a line: Analgesic activity in mouse assessed as inhibition of acetic acid-induced writhing response at 100 mg/kg, po administered 30 mins prior to acetic acid-challenge relative to control. Format: functional. In outline: as §1

One may read the inhibition in vivo as the percentage by which the read-out fell short of the control. Take `Br.Oc1ccc2c(c1)CCC1(CCCN1)C2` (stereo not given): in the data set on Mus musculus [1], the inhibition in vivo at 30 mg/kg is 0%. The T with Mus musculus [2] came out at 0.7 °C. In addition, the outcome in the data set filed under Mus musculus [3], in the data set filed under Mus musculus [4] and in the data set listed under Mus musculus [5] was inactive. Also, in the data set filed under Mus musculus [6], the Activity result was “Non-toxic”.

With `CN1CC[C@]23c4c5ccc(O)c4O[C@H]2[C@@H](O)C=C[C@H]3[C@H]1C5.Cl` [MORPHINE HYDROCHLORIDE], in the data set listed under Mus musculus [7], the inhibition in vivo at 10 mg/kg came out at 100%. Also, in the data set on Mus musculus [2], the T came out at 0.3 °C.

As a reminder, the ED50 is the dose at which the effect has come halfway, by size or by number of responders. A low value points to an effect at a small dose. For the compound `Cl.c1ccc2c(c1)CC1(CCCN1)C2`, in the data set listed under Mus musculus [7], 10 mg/kg produced 50% inhibition in vivo. In the data set listed under Mus musculus [8], this compound showed an ED50 of more than 30 mg/kg. Also, the T in the data set on Mus musculus [2] worked out at 5.1 °C. Also, the result in the data set filed under Mus musculus [3], in the data set listed under Mus musculus [4] and in the data set filed under Mus musculus [5] was inactive. Further, the Activity result in the data set listed under Mus musculus [6] is “Non-toxic”.

For `COc1ccc2c(c1)CCC1(CCCN1)C2.Cl` (stereo not given), the inhibition in vivo at 30 mg/kg with Mus musculus [1] came out at 50%. Further, the T with Mus musculus [2] is 0.2 °C. Further, the result in the data set listed under Mus musculus [3], in the data set filed under Mus musculus [4] and in the data set filed under Mus musculus [5] was inactive. Further, the Activity entry in the data set listed under Mus musculus [6] is listed as “Non-toxic”.

For the compound `Br.CN1CCCC12CCc1cc(O)ccc1C2` (stereo not given), in the data set with Mus musculus [1], the inhibition in vivo at 30 mg/kg is 75%. Further, in the data set with Mus musculus [2], the T was found to be 0.7 °C. In addition, the result in the data set filed under Mus musculus [3], in the data set filed under Mus musculus [4] and in the data set filed under Mus musculus [5] was inactive. Also, the Activity entry in the data set filed under Mus musculus [6] was “Non-toxic”.

For `CN1CCCC12Cc1ccccc1C2.Cl`, in the data set on Mus musculus [9], the inhibition in vivo at 100 mg/kg worked out at 50%. The T in the data set with Mus musculus [2] was 5.1 °C. The outcome in the data set listed under Mus musculus [3], in the data set listed under Mus musculus [4] and in the data set listed under Mus musculus [5] was inactive. The Activity result in the data set listed under Mus musculus [6] is reported as “Non-toxic”.

In the data set filed under Mus musculus [7], `Cl.c1ccc2c(c1)CCC1(CCCN1)C2` (stereo not given) came in with an inhibition in vivo at 10 mg/kg of 100%. Moreover, the median effective dose (ED50) in the data set listed under Mus musculus [8] turned out to be 7.1 mg/kg. Also, the T in the data set with Mus musculus [2] came to 4.5 °C. In addition, the result in the data set listed under Mus musculus [3], in the data set listed under Mus musculus [4] and in the data set listed under Mus musculus [5] was inactive. In addition, the Activity entry in the data set listed under Mus musculus [6] is “Non-toxic”.

Regarding `Br.COc1ccc2c(c1)CCC1(CCCN1C)C2` (stereo not given), the inhibition in vivo at 30 mg/kg with Mus musculus [1] amounted to 75%. For the same compound, the T in the data set with Mus musculus [2] was found to be 1.2 °C. In addition, the result in the data set filed under Mus musculus [3], in the data set filed under Mus musculus [4] and in the data set filed under Mus musculus [5] was inactive. In the data set filed under Mus musculus [6], the Activity result is “Non-toxic”.

For the compound `CN(C)CCCN1c2ccccc2CCc2ccccc21` [IMIPRAMINE], the inhibition in vivo at 30 mg/kg in the data set on Mus musculus [1] is 50%. Further, the T with Mus musculus [2] is 8 °C.

Turning to `CN1CCCC12CCc1ccccc1C2.Cl` (stereo not given), the inhibition in vivo at 10 mg/kg in the data set filed under Mus musculus [7] was 100%. The same compound displayed an ED50 in the data set filed under Mus musculus [8] of 7.4 mg/kg. For the same compound, the T with Mus musculus [2] was determined as 2.7 °C. For the same compound, the result in the data set filed under Mus musculus [3], in the data set listed under Mus musculus [4] and in the data set filed under Mus musculus [5] was inactive. The Activity result in the data set listed under Mus musculus [6] is “Non-toxic”.
